Columns and labels:
[1] = molecular target: T1, Prostaglandin G/H synthase 2 (Mus musculus, UniProt Q05769); assay: In vitro inhibitory activity against prostaglandin G/H synthase 2 using mouse peritoneal macrophage method
T1 sequence (Q05769 whole entry): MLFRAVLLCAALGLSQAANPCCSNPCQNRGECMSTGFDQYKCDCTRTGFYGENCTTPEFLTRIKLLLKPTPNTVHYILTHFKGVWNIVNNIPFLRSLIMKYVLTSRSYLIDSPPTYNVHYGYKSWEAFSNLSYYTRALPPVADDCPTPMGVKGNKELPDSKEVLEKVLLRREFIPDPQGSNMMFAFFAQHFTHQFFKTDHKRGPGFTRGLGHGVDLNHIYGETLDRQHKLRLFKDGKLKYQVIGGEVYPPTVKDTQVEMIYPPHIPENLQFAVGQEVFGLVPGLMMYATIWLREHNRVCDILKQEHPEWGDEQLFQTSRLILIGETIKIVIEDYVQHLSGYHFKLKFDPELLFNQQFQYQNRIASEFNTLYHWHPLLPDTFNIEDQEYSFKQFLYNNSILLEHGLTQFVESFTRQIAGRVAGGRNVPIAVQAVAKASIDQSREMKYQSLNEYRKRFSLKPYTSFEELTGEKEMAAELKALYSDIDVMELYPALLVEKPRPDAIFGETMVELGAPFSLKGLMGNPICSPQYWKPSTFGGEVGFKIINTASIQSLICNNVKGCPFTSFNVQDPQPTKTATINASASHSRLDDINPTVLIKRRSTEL

[2] = molecular target: T2, Prostaglandin G/H synthase 1 (Mus musculus, UniProt P22437); assay: In vitro inhibitory activity against prostaglandin G/H synthase 1 using mouse peritoneal macrophage method
T2 sequence (P22437 whole entry): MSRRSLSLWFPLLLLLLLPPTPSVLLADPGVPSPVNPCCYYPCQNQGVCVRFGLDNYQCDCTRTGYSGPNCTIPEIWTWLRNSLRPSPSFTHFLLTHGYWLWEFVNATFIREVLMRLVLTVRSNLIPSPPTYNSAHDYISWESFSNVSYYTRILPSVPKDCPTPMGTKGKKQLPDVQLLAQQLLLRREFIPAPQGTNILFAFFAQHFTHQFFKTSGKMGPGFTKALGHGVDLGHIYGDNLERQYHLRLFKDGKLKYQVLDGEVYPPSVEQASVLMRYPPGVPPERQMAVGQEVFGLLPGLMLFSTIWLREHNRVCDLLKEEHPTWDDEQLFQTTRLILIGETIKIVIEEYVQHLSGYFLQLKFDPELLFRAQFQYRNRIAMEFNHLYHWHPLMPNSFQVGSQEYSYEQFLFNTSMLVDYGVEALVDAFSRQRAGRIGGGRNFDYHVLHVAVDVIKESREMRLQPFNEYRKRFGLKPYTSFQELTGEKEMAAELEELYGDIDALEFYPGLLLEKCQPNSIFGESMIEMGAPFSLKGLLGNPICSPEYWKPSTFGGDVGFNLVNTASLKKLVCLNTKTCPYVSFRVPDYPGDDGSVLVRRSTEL
How it was run: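 Freshly harvested mouse peritoneal macrophages were the enzyme source. Cells were preincubated 10 min at 37 °C with inhibitor in DMSO, then stimulated with calcium ionophore A23187 for 10 min. The reaction was stopped with indomethacin in 0.1% BSA buffer and centrifuged, and supernatant TXB₂ was measured by ELISA.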

Rattus norvegicus [3] = assay: Inhibition of carrageenan-induced rat foot oedema following 3 mg/kg administration.; type: functional
How it was run: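 Male SD rats (160 ~ 190 g) were fasted overnight and given compound in 1% methylcellulose by oral gavage, at least 5 animals per group. One hour later, 0.05 mL of 1% carrageenan in saline was injected subplantar into the right hindpaw. Paw swelling was measured by plethysmometer 4 h after dosing and expressed as % inhibition.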

Rattus norvegicus [4] = assay: Antiinflammatory activity was determined by measuring adjuvant-induced arthritis in rats using therapeutic method; dose administered daily once; type: functional
How it was run: (§1)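 Therapeutic adjuvant arthritis in male SD rats (160 ~ 190 g). On day 0, 0.1 mL of 1% heat-killed M. butyricum in incomplete Freund's adjuvant was injected subplantar into the right hindpaw. On day 14, rats with left hindpaw swelling over 0.37 mL were selected and randomized. Daily treatment ran from day 14 to day 22, and % inhibition was taken from day-22 foot volumes.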

Rattus norvegicus [5] = assay: Antiinflammatory activity was determined by measuring adjuvant-induced arthritis in rats using preventive method; Range is 0.1~0.2 (dose administered daily twice); type: functional
How it was run: (§2)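 Preventive adjuvant arthritis in male Lewis rats (200 ~ 210 g), 10 per group. On day 0, 0.1 mL of 1% heat-killed M. butyricum in incomplete Freund's adjuvant was injected subplantar into the right hindpaw. Oral gavage dosing ran from day -1 to day 16. Left hindpaw volume was measured by plethysmometer on day 17, and % inhibition versus control was calculated.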

Rattus norvegicus [6] = assay: Ability of compound to cause gastric ulcerogenicity was determined in rats at 30 mg/kg when administered daily once; type: functional, Stomach
How it was run: (§3)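 Male SD rats (130 ~ 140 g) were dosed by oral gavage for 7 days, with compound suspended in 1% methylcellulose. Rats were fasted overnight before necropsy and killed 4 h after the last dose. Stomachs were scored for ulceration on a scale where 1 is an apparently normal stomach and 2 is pinpoint ulcers only.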

Rattus norvegicus [7] = assay: Antiinflammatory activity was determined by measuring adjuvant-induced arthritis in rats using therapeutic method; (dose administered daily once); type: functional; how it was run: as §1
Rattus norvegicus [8] = assay: Antiinflammatory activity was determined by measuring adjuvant-induced arthritis in rats using preventive method; Range is 0.2~0.3 (dose administered daily twice ); type: functional; how it was run: as §2
Rattus norvegicus [9] = assay: Antiinflammatory activity was determined by measuring adjuvant-induced arthritis in rats using therapeutic method; dose administered daily twice; type: functional; how it was run: as §1
Rattus norvegicus [10] = assay: Antiinflammatory activity was determined by measuring adjuvant-induced arthritis in rats using preventive method; dose administered daily twice; type: functional; how it was run: as §2
Rattus norvegicus [11] = assay: Ability of compound to cause gastric ulcerogenicity was determined in rats at 5 mg/kg when administered daily once; type: functional, Stomach; how it was run: as §3
Rattus norvegicus [12] = assay: Antiinflammatory activity was determined by measuring adjuvant-induced arthritis in rats using preventive method; dose administered daily once; type: functional; how it was run: as §2
Rattus norvegicus [13] = assay: Ability of compound to cause gastric ulcerogenicity was determined in rats at 5 mg/kg; type: functional, Stomach; how it was run: as §3

IC50 [1] [µM] | IC50 [2] [µM] | Compound | inhibition in vivo at 3 mg/kg (Rattus norvegicus [3]) [%] | also measured
1.46 | 29.1 | CC1(C)OC(c2ccc(S(C)(=O)=O)cc2)=C(c2cccnc2)C1=O |  | 
0.0233 | 0.178 | CC1(C)OC(c2ccc(S(N)(=O)=O)cc2)=C(c2ccccc2)C1=O |  | 
0.0705 | 47 | CCC1(C)OC(c2ccc(S(C)(=O)=O)cc2)=C(c2cc(Cl)cc(Cl)c2)C1=O (stereo unspecified) |  | 
 | 7.57 | Cc1cccc(C2=C(c3ccc(S(C)(=O)=O)cc3)OC3(CCCCC3)C2=O)c1 |  | 
 |  | CCC1(C)OC(c2ccc(S(C)(=O)=O)cc2)=C(c2cccc(Cl)c2)C1=O (stereo unspecified) | 23 | 
 |  | Cn1cc(C2=C(c3ccc(S(N)(=O)=O)cc3)OC(C)(C)C2=O)cn1 | 29 | 
0.0185 | 5.01 | CC1(C)OC(c2ccc(S(N)(=O)=O)cc2)=C(c2ccc(F)c(F)c2)C1=O |  | 
 |  | CC1(C)OC(c2ccc(S(N)(=O)=O)cc2F)=C(c2cc(F)cc(F)c2)C1=O | 32 | 
0.76 | 7.6 | CC1(C)OC(c2ccc(S(C)(=O)=O)cc2)=C(c2ccc(F)c(Cl)c2)C1=O | 31 | 
 | 55.3 | CC1(C)OC(c2ccc(S(N)(=O)=O)cc2F)=C(c2ccccc2)C1=O |  | 
 |  | Cc1cccc(C2=C(c3ccc(S(C)(=O)=O)cc3)OC3(CCCC3)C2=O)c1 | 26 | 
 |  | CC1(C)OC(c2ccc(S(C)(=O)=O)cc2)=C(c2cccc(Cl)c2)C1=O | 16 | 
0.0712 | 0.0712 | CC1(C)OC(c2ccc(S(C)(=O)=O)cc2)=C(c2ccc(Br)cc2)C1=O |  | 
 |  | CC1(C)OC(c2ccc(S(N)(=O)=O)c(F)c2)=C(c2cccc(F)c2)C1=O | 27 | 
5.23 | 26.1 | CS(=O)(=O)c1ccc(C2=C(c3ccccc3)C(=O)C3(CCCCC3)O2)cc1 |  | 
 |  | CC1(C)OC(c2ccc(S(N)(=O)=O)c(F)c2)=C(c2cc(F)cc(F)c2)C1=O | 31 | 
 |  | CC1(C)OC(c2ccc(S(C)(=O)=O)c(F)c2)=C(c2cccc(Cl)c2)C1=O | 28 | 
 |  | CC1(C)OC(c2ccc(S(C)(=O)=O)c(F)c2)=C(c2cc(F)cc(F)c2)C1=O |  | ED50 (Rattus norvegicus [4]): > 0.1 mg/kg/day
 | 23.6 | CCC1(C)OC(c2ccc(S(C)(=O)=O)cc2)=C(c2cccc(C(F)(F)F)c2)C1=O (stereo unspecified) |  | 
0.343 | 13.7 | CC1(C)OC(c2ccc(S(N)(=O)=O)cc2)=C(c2ccsc2)C1=O |  | 

IC50 [1] [µM] | IC50 [2] [µM] | Compound | inhibition in vivo at 3 mg/kg (Rattus norvegicus [3]) [%] | also measured
0.0337 | 0.675 | CC(=O)c1ccc(C2=C(c3ccc(S(N)(=O)=O)cc3)OC(C)(C)C2=O)cc1 | 26 | 
0.0267 | 1.99 | CC1(C)OC(c2ccc(S(N)(=O)=O)cc2)=C(c2cccc(C(F)(F)F)c2)C1=O |  | 
1.44 | 86.6 | Cn1cc(C2=C(c3ccc(S(C)(=O)=O)cc3)OC(C)(C)C2=O)cn1 | 36 | ED50 (Rattus norvegicus [4]): ~0.3 mg/kg/day
 |  | CCCCc1ccc(C2=C(c3ccc(S(C)(=O)=O)cc3)OC(C)(C)C2=O)cc1 | 8 | 
 |  | CC(=O)c1ccc(C2=C(c3ccc(S(C)(=O)=O)cc3)OC(C)(C)C2=O)cc1 |  | ED50 (Rattus norvegicus [5]): 0.1 mg/kg/day
7.76 | 7.76 | CS(=O)(=O)c1ccc(C2=C(c3cccc(F)c3)C(=O)C3(CCCC3)O2)cc1 |  | 
13.5 | 81 | CCC1(CC)OC(c2ccc(S(C)(=O)=O)cc2)=C(c2ccccc2)C1=O |  | 
1.3 | 26 | CCC1(CC)OC(c2ccc(S(C)(=O)=O)cc2)=C(c2cccc(C)c2)C1=O |  | 
 |  | CC1(C)OC(c2ccc(S(N)(=O)=O)cc2)=C(c2cccc(Cl)c2)C1=O | 39 | ED50 (Rattus norvegicus [4]): 0.03 mg/kg/day
 |  | CC1(C)OC(c2ccc(S(C)(=O)=O)cc2)=C(c2cccc(F)c2)C1=O | 36 | Activity (Rattus norvegicus [6]): 1.8; ED50 (Rattus norvegicus [7]): 0.07 mg/kg/day; ED50 (Rattus norvegicus [8]): 0.3 mg/kg/day
 |  | CC1(C)OC(c2ccc(S(C)(=O)=O)cc2)=C(c2cc(F)cc(F)c2)C1=O | 34 | Activity (Rattus norvegicus [6]): 1.8
 |  | CC(=O)c1cccc(C2=C(c3ccc(S(C)(=O)=O)cc3)OC(C)(C)C2=O)c1 | 22 | 
 |  | CC1(C)OC(c2ccc(S(C)(=O)=O)cc2)=C(c2cccc(C(F)(F)F)c2)C1=O | 31 | 
 |  | Cc1ccc(-c2cc(C(F)(F)F)nn2-c2ccc(S(N)(=O)=O)cc2)cc1 [CELECOXIB] | 34 | ED50 (Rattus norvegicus [9]): 0.37 mg/kg/day
 |  | Cc1ccc(-c2ncc(Cl)cc2-c2ccc(S(C)(=O)=O)cc2)cn1 [ETORICOXIB] |  | ED50 (Rattus norvegicus [10]): 0.7 mg/kg/day
 |  | COc1ccc2c(c1)c(CC(=O)O)c(C)n2C(=O)c1ccc(Cl)cc1 [INDOMETHACIN] | 45 | Activity (Rattus norvegicus [11]): 3.5
 |  | Cc1cnc(NC(=O)C2=C(O)c3ccccc3S(=O)(=O)N2C)s1 [MELOXICAM] |  | ED50 (Rattus norvegicus [12]): 0.28 mg/kg/day
0.0083 | 0.83 | CC1(C)OC(c2ccc(S(N)(=O)=O)cc2)=C(c2cccc(F)c2)C1=O [POLMACOXIB] | 47 | Activity (Rattus norvegicus [13]): 1.5; ED50 (Rattus norvegicus [10]): 0.1 mg/kg/day; ED50 (Rattus norvegicus [9]): 0.01 mg/kg/day; ED50 (Rattus norvegicus [4]): 0.02 mg/kg/day
 |  | CS(=O)(=O)c1ccc(C2=C(c3ccccc3)C(=O)OC2)cc1 [ROFECOXIB] |  | ED50 (Rattus norvegicus [10]): 0.74 mg/kg/day
 |  | Cc1onc(-c2ccccc2)c1-c1ccc(S(N)(=O)=O)cc1 [VALDECOXIB] |  | ED50 (Rattus norvegicus [9]): 0.032 mg/kg/day

— ChEMBL document CHEMBL1148409, “In vitro structure-activity relationship and in vivo studies for a novel class of cyclooxygenase-2 inhibitors: 5-aryl-2,2-dialkyl-4-phenyl-3(2H)furanone derivatives” (J Med Chem, 2004)
